Each structure is given as a SMILES string. Activity calls are given as the source filed them. The calls are words filed in the database; no cut-off is given here. Some results are limits rather than exact numbers.

Test [1] has as its target T1, Retinoic acid receptor RXR-alpha (Homo sapiens) (UniProt P19793).
T1 sequence (whole entry): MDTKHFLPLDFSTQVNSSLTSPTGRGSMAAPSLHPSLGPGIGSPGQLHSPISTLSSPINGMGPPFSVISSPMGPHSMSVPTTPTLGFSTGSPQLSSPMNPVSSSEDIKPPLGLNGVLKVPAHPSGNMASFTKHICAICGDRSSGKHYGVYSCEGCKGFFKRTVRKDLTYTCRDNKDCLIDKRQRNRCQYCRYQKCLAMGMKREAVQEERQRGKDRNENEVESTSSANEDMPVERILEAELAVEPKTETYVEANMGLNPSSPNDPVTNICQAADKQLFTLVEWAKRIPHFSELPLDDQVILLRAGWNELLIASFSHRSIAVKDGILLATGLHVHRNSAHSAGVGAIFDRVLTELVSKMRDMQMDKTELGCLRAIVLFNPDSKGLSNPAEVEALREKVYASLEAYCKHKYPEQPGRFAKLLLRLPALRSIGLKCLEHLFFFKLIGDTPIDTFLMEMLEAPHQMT
In words: Agonist activity at RXRalpha expressed in african green monkey COS1 cells by luciferase reporter gene assay relative to LGD1069. Type of test: functional, cell-based. The settings on record: COS-1. The essentials:
(§1)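 Luciferase reporter gene assay in COS-1 cells. Each subtype's activity is expressed relative to 1 μM LGD1069, an RXR pan-agonist, used as the reference.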
(Reporter assays use an easily measured gene product as a stand-in for the process of interest.)

For test [2], the target named is T2, Retinoic acid receptor RXR-beta (Homo sapiens) (UniProt P28702).
T2 sequence (whole entry): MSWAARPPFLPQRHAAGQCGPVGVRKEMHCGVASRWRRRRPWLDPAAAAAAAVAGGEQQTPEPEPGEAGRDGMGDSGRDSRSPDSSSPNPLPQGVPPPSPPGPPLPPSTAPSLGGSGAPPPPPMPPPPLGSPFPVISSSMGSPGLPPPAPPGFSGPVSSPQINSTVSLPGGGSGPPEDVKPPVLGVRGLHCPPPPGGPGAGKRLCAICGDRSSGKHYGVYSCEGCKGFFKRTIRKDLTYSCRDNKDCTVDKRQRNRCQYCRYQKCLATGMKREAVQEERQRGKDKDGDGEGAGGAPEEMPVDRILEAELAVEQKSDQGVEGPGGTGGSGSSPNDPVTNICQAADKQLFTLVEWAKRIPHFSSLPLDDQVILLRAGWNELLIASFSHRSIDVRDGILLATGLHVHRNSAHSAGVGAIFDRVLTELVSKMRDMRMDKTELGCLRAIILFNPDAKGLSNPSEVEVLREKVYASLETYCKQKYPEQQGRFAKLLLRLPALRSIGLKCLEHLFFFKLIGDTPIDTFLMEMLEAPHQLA
Kind of test: Agonist activity at RXRbeta expressed in african green monkey COS1 cells by luciferase reporter gene assay relative to LGD1069. In kind it is functional, cell-based. The settings on record: COS-1. The essentials: as §1

Test [3] has as its target T3, Retinoic acid receptor RXR-gamma (Homo sapiens) (UniProt P48443).
T3 sequence (whole entry): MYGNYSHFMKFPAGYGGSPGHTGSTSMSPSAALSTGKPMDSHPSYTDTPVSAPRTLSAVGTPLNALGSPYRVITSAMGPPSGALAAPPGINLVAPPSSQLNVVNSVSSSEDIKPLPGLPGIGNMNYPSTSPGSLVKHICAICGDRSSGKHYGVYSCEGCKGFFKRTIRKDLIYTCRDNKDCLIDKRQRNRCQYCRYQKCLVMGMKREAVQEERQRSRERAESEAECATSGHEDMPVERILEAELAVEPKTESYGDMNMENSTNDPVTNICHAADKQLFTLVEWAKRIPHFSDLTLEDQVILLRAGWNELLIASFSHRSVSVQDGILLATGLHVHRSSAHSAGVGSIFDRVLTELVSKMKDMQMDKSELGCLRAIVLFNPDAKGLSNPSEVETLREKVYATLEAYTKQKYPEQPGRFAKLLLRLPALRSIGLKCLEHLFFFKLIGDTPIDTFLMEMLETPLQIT
In words: Agonist activity at RXRgamma expressed in african green monkey COS1 cells by luciferase reporter gene assay relative to LGD1069. Type of test: functional, cell-based. The settings on record: COS-1. In outline: as §1

In test [4] the target is T4, Retinoic acid receptor RXR-alpha (Homo sapiens, UniProt P19793).
T4 sequence (P19793 whole entry): T1 sequence (whole entry)
In words: Antagonist activity at RXRalpha expressed in african green monkey COS1 cells assessed as inhibition of LGD-1069-induced agonist activity. In kind it is functional, cell-based, COS-1.

Test [5] addresses T5, Retinoic acid receptor RXR-beta (Homo sapiens, UniProt P28702).
T5 sequence (P28702 whole entry): T2 sequence (whole entry)
In words: Antagonist activity at RXRbeta expressed in african green monkey COS1 cells assessed as inhibition of LGD-1069-induced agonist activity. In kind it is functional, cell-based, COS-1. The essentials: (§2)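 Luciferase reporter gene assay in COS-1 cells measuring inhibition of LGD1069-driven activity. IC50 is taken from full dose–response curves spanning 10^-7 to 10^-5 M.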

Test [6] has as its target T6, Retinoic acid receptor RXR-gamma (Homo sapiens, UniProt P48443).
T6 sequence (P48443 whole entry): T3 sequence (whole entry)
In words: Antagonist activity at RXRgamma expressed in african green monkey COS1 cells assessed as inhibition of LGD-1069-induced agonist activity. Type of test: functional, cell-based, COS-1. The essentials:
as §2

A word on the IC50: it is the point on the concentration scale where inhibition reaches its midpoint. Turning to `COc1ccc(S(=O)(=O)N(c2ccc3c(c2)C(C)(C)CCC3(C)C)c2ccc(C(=O)O)cn2)cc1`, the outcome in test [1], in test [2] and in test [3] was inactive. Also, the values for the IC50 in test [4], in test [5] and in test [6] were 2.7 µM, 3.9 µM and 6.6 µM, respectively.

With `Cc1ccc(S(=O)(=O)N(c2ccc3c(c2)C(C)(C)CCC3(C)C)c2ccc(C(=O)O)cn2)cc1`, the result in test [1], in test [2] and in test [3] was inactive. In addition, the IC50 was 5.2 µM in test [4], 3 µM in test [5] and 3.8 µM in test [6].

As for `CCCCS(=O)(=O)N(c1ccc2c(c1)C(C)(C)CCC2(C)C)c1ccc(C(=O)O)cn1`, the IC50 in test [4], in test [5] and in test [6] was over 10 µM throughout.

Turning to `CN1c2ccc([N+](=O)[O-])cc2N=C(c2ccc(C(=O)O)cc2)c2cc3c(cc21)C(C)(C)CCC3(C)C`, the values for the half-maximal inhibitory concentration (IC50) in test [5] and in test [6] were 0.044 µM and 0.38 µM, respectively.

Consider `CC1(C)CCC(C)(C)c2cc(N(c3ccc(C(=O)O)cn3)S(=O)(=O)c3ccc(C(F)(F)F)cc3)ccc21`, for which the outcome in test [1], in test [2] and in test [3] was inactive. Further, the IC50 in test [4] amounted to 3.2 µM; in test [5] it was 0.75 µM; in test [6], 2.7 µM.

As to `CC1(C)CCC(C)(C)c2cc(N(c3ccc(C(=O)O)cn3)S(=O)(=O)c3ccc(Cl)cc3)ccc21`, the result in test [1], in test [2] and in test [3] was inactive. Moreover, the IC50 in test [4] worked out at 4.1 µM; in test [5], 0.87 µM; in test [6], 4.5 µM.

`CC1(C)CCC(C)(C)c2cc(N(c3ccc(C(=O)O)cn3)S(=O)(=O)c3ccccc3)ccc21`: the outcome in test [1], in test [2] and in test [3] was inactive. The IC50 in test [4], in test [5] and in test [6] was over 10 µM throughout.

Turning to `CC1(C)CCC(C)(C)c2cc(N(c3ccc(C(=O)O)cn3)S(=O)(=O)c3ccc([N+](=O)[O-])cc3)ccc21`, the result in test [1], in test [2] and in test [3] was inactive. The IC50 in test [4], in test [5] and in test [6] was over 10 µM throughout.

The values above are taken from ChEMBL document CHEMBL1141025, “Replacing alkyl sulfonamide with aromatic sulfonamide in sulfonamide-type RXR agonists favors switch towards antagonist activity” (Bioorg Med Chem Lett, 2009).
